ChEMBL document CHEMBL1123011, “Isoxazoles with antipicornavirus activity” (1985)
In brackets after ≈: the same amount, converted by molar mass. Activity calls are given as the source filed them. No cut-off for these calls is given here.

Key:
rhinovirus A2 [1] = assay: (§1) In vitro anti-picornavirus activity against Rhinovirus type-2.; format: functional; details: Rhinovirus A
In short: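 HeLa (Ohio) monolayers (day-old, 90%) were infected at about 80 pfu/well and adsorbed at least 1 h at 33 °C in 2% CO2. After 3 days at 33 °C they were fixed with formaldehyde and stained with crystal violet.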

[2] = Maximum testable level of compound was evaluated; format: functional
In short: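 In the HeLa (Ohio) plaque-overlay system, Me2SO-solubilized compound was twofold serially diluted into the agarose overlay. Uninfected cell controls were run alongside and cells were stained with crystal violet after 3 days. The maximum testable level was taken as the concentration below which no cytotoxic effects were seen.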

Poliovirus 2 [3] = assay: In vitro anti-picornavirus activity against Poliovirus type-2.; format: functional; details: Enterovirus C
rhinovirus A2 [4] = assay: In vitro anti-picornavirus activity against Rhinovirus type-2; Not Active.; format: functional, organism-based
In short: (§2)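 HeLa (Ohio) monolayers (day-old, 90%) were infected at about 80 pfu/well and adsorbed at least 1 h at 33 °C in 2% CO2. After 3 days at 33 °C they were fixed with formaldehyde and stained with crystal violet. MIC was the concentration giving 50% fewer plaques.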

Poliovirus 2 [5] = assay: Compound tested in vitro for anti-picornavirus activity against Poliovirus type-2; format: functional; details: Enterovirus C
In short: (§3)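 Plaque-reduction assay on day-old HeLa (Ohio) monolayers at 90% confluence, infected with polio-2 at ca. 80 pfu/well. Adsorption was at least 1 h at 37 °C in 2% CO2. Cells were then overlaid in duplicate with drug in M-199/calf serum/agarose (Me2SO stock at 10 mg/mL, twofold dilutions) and held 3 days. Plaques were fixed with formaldehyde, stained with crystal violet and counted. MIC is the concentration giving 50% plaque reduction.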

Poliovirus 2 [6] = assay: In vitro for anti-picornavirus activity against Poliovirus type-2; Not Active.; format: functional, organism-based; in short: as §3
rhinovirus A2 [7] = assay: as §1; format: functional; details: Rhinovirus A; in short: as §2; remark: listed apart in the source
Poliovirus 2 [8] = assay: Compound tested in vitro for anti-picornavirus activity against Poliovirus type-2; NA=Not Active; format: functional, organism-based; in short: as §3
Poliovirus 2 [9] = assay: Compound tested in vitro for anti-picornavirus activity against Poliovirus type-2; NA=Not Active.; format: functional, organism-based; in short: as §3

| SMILES | MIC (rhinovirus A2 [1]) [µg/mL] | MTL [2] [µg/mL] | MIC (Poliovirus 2 [3]) [µg/mL] | MIC (rhinovirus A2 [7]) [µg/mL] | also measured |
| --- | --- | --- | --- | --- | --- |
| Cc1cc(CCCCCCCOc2ccc(C(=O)OC(C)C)cc2)on1 | 0.2 (≈ 0.556 µM) | 12.5 | 0.9 (≈ 2.5 µM) | – | – |
| CCc1noc(CC)c1CCCCCCOc1ccc(SC)cc1 | – | 12.5 | – | – | MIC (rhinovirus A2 [4]): inactive; MIC (Poliovirus 2 [5]): 0.6 µg/mL (≈ 1.73 µM) |
| CCOC(=O)c1cccc(OCCCCCCCc2cc(C)no2)c1 | 1.6 (≈ 4.63 µM) | 12.5 | – | – | MIC (Poliovirus 2 [6]): inactive |
| CCc1noc(CC)c1CCCCCCOc1ccccc1F | – | 6.2 | – | 3.1 (≈ 9.71 µM) | MIC (Poliovirus 2 [8]): inactive |
| CCc1noc(CC)c1CCCCCCOc1ccc(OC)cc1[N+](=O)[O-] | 0.3 (≈ 0.797 µM) | 6 | 1.5 (≈ 3.98 µM) | – | – |
| CCc1noc(CC)c1CCCCCCOc1ccc(C(=O)O)cc1 | – | 3.1 | – | – | MIC (Poliovirus 2 [8]): inactive; MIC (rhinovirus A2 [4]): inactive |
| Cc1cc(CCCCCCCOc2ccc(OC(C)C)cc2)on1 | 0.7 (≈ 2.11 µM) | 12.5 | 0.1 (≈ 0.302 µM) | – | – |
| Cc1cc(CCCCCCCOc2ccccc2)on1 | 1.2 (≈ 4.39 µM) | 6.2 | 1.7 (≈ 6.22 µM) | – | – |
| CCOC(=O)c1ccc(OCCCCCCCCc2cc(C)no2)cc1 | 0.05 (≈ 0.139 µM) | 12.5 | – | – | MIC (Poliovirus 2 [6]): inactive |
| CCc1noc(CC)c1CCCCCCOc1ccc(O)cc1 | – | 25 | – | – | MIC (Poliovirus 2 [8]): inactive; MIC (rhinovirus A2 [4]): inactive |
| Cc1cc(CCCCCCCOc2ccc(C(N)=O)cc2)on1 | – | 12.5 | – | – | MIC (rhinovirus A2 [4]): inactive; MIC (Poliovirus 2 [6]): inactive |
| Cc1ccc(OCCCCCCCc2cc(C)no2)c(Cl)c1 | 1.2 (≈ 3.73 µM) | 6.2 | 0.8 (≈ 2.49 µM) | – | – |
| CCc1noc(CC)c1CCCCCCOc1ccc(F)cc1Cl | – | 12.5 | – | 3.1 (≈ 8.76 µM) | MIC (Poliovirus 2 [8]): inactive |
| CCOC(=O)c1ccc(OCCCCc2cc(C)no2)cc1 | – | 6.2 | – | 3.1 (≈ 10.2 µM) | MIC (Poliovirus 2 [8]): inactive |
| Cc1cc(CCCCCCCOc2ccc(Cl)cc2)on1 | 1.5 (≈ 4.87 µM) | 3.1 | 0.3 (≈ 0.975 µM) | – | – |
| Cc1cc(CCCCCCCOc2ccc(C(=O)OC(C)(C)C)cc2)on1 | 6.2 (≈ 16.6 µM) | 2.5 | 1.2 (≈ 3.21 µM) | – | – |
| CCc1noc(CC)c1CCCCCCOc1ccc(OC)cc1Cl | – | 12 | – | 0.8 (≈ 2.19 µM) | MIC (Poliovirus 2 [9]): inactive |
| COc1ccc(OCCCCCCc2cc(C)no2)c(Cl)c1 | – | 12.5 | – | 0.8 (≈ 2.47 µM) | MIC (Poliovirus 2 [5]): 0.3 µg/mL (≈ 0.926 µM) |
| CCOC(=O)c1ccc(OCCCCCCCc2c(CC)noc2CC)cc1 | 0.05 (≈ 0.129 µM) | 12 | 0.4 (≈ 1.03 µM) | – | – |
| CCc1noc(CC)c1CCCCCCOc1ccc(OC)cc1C(=O)O | – | 12.5 | – | – | MIC (Poliovirus 2 [8]): inactive; MIC (rhinovirus A2 [4]): inactive |
| COC(=O)c1ccc(OCCCCCCCc2cc(C)no2)cc1 | 3 (≈ 9.05 µM) | 6.2 | 0.4 (≈ 1.21 µM) | – | – |
| CCc1noc(CC)c1CCCCCCOc1ccc(OC)cc1 | – | 6.2 | – | 3.1 (≈ 9.35 µM) | MIC (Poliovirus 2 [8]): inactive |
| Cc1cc(CCCCCCCOc2ccc(OCc3ccccc3)cc2)on1 | – | 12.5 | – | – | MIC (rhinovirus A2 [4]): inactive |
| CCCOC(=O)c1ccc(OCCCCCCCc2cc(C)no2)cc1 | 0.07 (≈ 0.195 µM) | 25 | – | – | MIC (Poliovirus 2 [6]): inactive |

| SMILES | MIC (rhinovirus A2 [1]) [µg/mL] | MTL [2] [µg/mL] | MIC (Poliovirus 2 [3]) [µg/mL] | MIC (rhinovirus A2 [7]) [µg/mL] | also measured |
| --- | --- | --- | --- | --- | --- |
| Cc1cc(CCCCCCCOc2ccc(C(=O)NN)cc2)on1 | 0.64 (≈ 1.93 µM) | 12.5 | – | – | MIC (Poliovirus 2 [6]): inactive |
| CCc1noc(CC)c1CCCCCCOc1ccccc1C(F)(F)F | – | 6.2 | – | 3.1 (≈ 8.39 µM) | MIC (Poliovirus 2 [8]): inactive |
| Cc1cc(CCCCCCCOc2ccc(C(C)C)cc2)on1 | 1 (≈ 3.17 µM) | 12.5 | 0.04 (≈ 0.127 µM) | – | – |
| COc1ccc(OCCCCCCCc2cc(C)no2)c([N+](=O)[O-])c1 | 0.3 (≈ 0.861 µM) | 3.1 | 0.2 (≈ 0.574 µM) | – | – |
| COc1ccc(OCCCCCc2cc(C)no2)c(Cl)c1 | – | 12.5 | – | 0.4 (≈ 1.29 µM) | MIC (Poliovirus 2 [5]): 0.2 µg/mL (≈ 0.646 µM) |
| CCc1noc(CC)c1CCCCCCOc1ccc(OC)cc1C(=O)OC | – | 12 | – | – | MIC (rhinovirus A2 [4]): inactive; MIC (Poliovirus 2 [5]): 2.9 µg/mL (≈ 7.45 µM) |
| CCOC(=O)c1ccc(OCCCCCCCCc2c(CC)noc2CC)cc1 | 0.4 (≈ 0.996 µM) | 12.5 | – | – | MIC (Poliovirus 2 [6]): inactive |
| CCc1noc(CC)c1CCCCCCOc1ccc2c(c1)OCO2 | – | 6.2 | – | – | MIC (Poliovirus 2 [8]): inactive; MIC (rhinovirus A2 [4]): inactive |
| CC(=O)c1ccc(OCCCCCCCc2cc(C)no2)cc1 | 1.6 (≈ 5.07 µM) | 12.5 | 0.01 (≈ 0.0317 µM) | – | – |
| CCc1noc(CC)c1CCCCCCOc1ccc(C(=O)OC)cc1Cl | – | 1.6 | – | 0.4 (≈ 1.02 µM) | MIC (Poliovirus 2 [5]): 0.61 µg/mL (≈ 1.55 µM) |
| Cc1cc(CCCCCCCOc2ccc(C(=O)N(C)C)cc2)on1 | – | 3.1 | 2.5 (≈ 7.26 µM) | – | MIC (rhinovirus A2 [4]): inactive |
| CCOC(=O)c1ccc(OCCCCCCc2c(CC)noc2CC)cc1 | – | 6.2 | – | 0.1 (≈ 0.268 µM) | MIC (Poliovirus 2 [5]): 0.5 µg/mL (≈ 1.34 µM) |
| CCc1noc(CC)c1CCCCCCOc1c(OC)cccc1OC | – | 6.2 | – | 3.1 (≈ 8.58 µM) | MIC (Poliovirus 2 [8]): inactive |
| CCOC(=O)c1ccc(OCCCCCCCc2cc(C)no2)cc1 | 0.025 (≈ 0.0724 µM) | 2.5 | 0.8 (≈ 2.32 µM) | – | – |
| CCc1noc(CC)c1CCCCCCOc1ccc(Br)cc1 | – | 6 | – | – | MIC (Poliovirus 2 [8]): inactive; MIC (rhinovirus A2 [4]): inactive |
| CCC(=O)c1ccc(OCCCCCCCc2cc(C)no2)cc1 | 1.7 (≈ 5.16 µM) | 6.2 | 0.4 (≈ 1.21 µM) | – | – |
| CCc1noc(CC)c1CCCCCCOc1c(Cl)cccc1Cl | – | 12 | – | 1.6 (≈ 4.32 µM) | MIC (Poliovirus 2 [5]): 5.9 µg/mL (≈ 15.9 µM) |
| CCc1noc(CC)c1CCCCCCOc1ccc(C(=O)OC)cc1Br | – | 12.5 | – | 0.4 (≈ 0.912 µM) | MIC (Poliovirus 2 [5]): 2.2 µg/mL (≈ 5.02 µM) |
| Cc1cc(CCCCCCCOc2ccc([N+](=O)[O-])cc2)on1 | – | 1.6 | 1.5 (≈ 4.71 µM) | – | MIC (rhinovirus A2 [4]): inactive |
| CCOC(=O)c1ccc(OCCCCCCc2cc(C)no2)cc1 | – | 12.5 | – | 0.01 (≈ 0.0302 µM) | MIC (Poliovirus 2 [5]): 0.8 µg/mL (≈ 2.41 µM) |
| CCc1noc(CC)c1CCCCCCOc1cccc(I)c1 | – | 12.5 | – | 6.3 (≈ 14.7 µM) | MIC (Poliovirus 2 [8]): inactive |
| CCc1noc(CC)c1CCCCCCOc1ccc(OC)cc1Br | – | 6 | – | 0.4 (≈ 0.975 µM) | MIC (Poliovirus 2 [8]): inactive |
| COc1ccc(OCCCCCCCCc2cc(C)no2)c(Cl)c1 | 0.16 (≈ 0.455 µM) | 12.5 | 0.65 (≈ 1.85 µM) | – | – |
| CCOC(=O)c1ccc(OCCCCCc2cc(C)no2)cc1 | – | 12.5 | – | 0.015 (≈ 0.0473 µM) | MIC (Poliovirus 2 [5]): 0.6 µg/mL (≈ 1.89 µM) |
